According to ChEMBL document CHEMBL1151869, “Discovery of novel 3,6-disubstituted 2-pyridinecarboxamide derivatives as GK activators” (Bioorg Med Chem Lett, 2009):
The source made the active and inactive calls. The rule behind the calls is not given here.

Legend:
Hexokinase-4 = target: T1, Hexokinase-4 (Homo sapiens, UniProt P35557); assay: Activation of glucokinase
T1 sequence (P35557 whole entry): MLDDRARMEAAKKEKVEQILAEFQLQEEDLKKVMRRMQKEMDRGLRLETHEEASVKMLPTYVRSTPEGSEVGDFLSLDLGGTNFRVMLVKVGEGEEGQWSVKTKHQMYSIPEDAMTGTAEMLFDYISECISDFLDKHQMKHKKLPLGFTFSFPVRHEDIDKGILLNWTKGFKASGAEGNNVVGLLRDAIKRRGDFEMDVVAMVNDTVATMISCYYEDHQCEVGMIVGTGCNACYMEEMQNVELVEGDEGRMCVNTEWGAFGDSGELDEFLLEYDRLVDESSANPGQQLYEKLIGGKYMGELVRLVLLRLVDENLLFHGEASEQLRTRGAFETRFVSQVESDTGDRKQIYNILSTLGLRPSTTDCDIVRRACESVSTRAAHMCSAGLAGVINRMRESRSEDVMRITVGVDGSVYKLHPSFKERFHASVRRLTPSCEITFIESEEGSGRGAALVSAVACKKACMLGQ

[1] = Hepatic availability in rat hepatocytes; assay type: ADME, cell-based, Hepatocyte
[2] = AUC (0 to infinity) in rat at 1 mg/kg, iv; assay type: ADME, organism-based; design: dose 1 mg/kg, route intravenous, time infinity; conditions: plasma
[3] = Half life in rat at 1 mg/kg, iv; assay type: ADME, organism-based; design: dose 1 mg/kg, route intravenous; conditions: in vivo
[4] = Plasma clearance in rat at 1 mg/kg, iv; assay type: ADME, organism-based; design: dose 1 mg/kg, route intravenous
[5] = Volume of distribution at steady state in rat at 1 mg/kg, iv; assay type: ADME, organism-based; design: dose 1 mg/kg, route intravenous; conditions: in vivo, read-out: Vdss
[6] = AUC (0 to infinity) in rat at 3 mg/kg, po; assay type: ADME, organism-based; design: dose 3 mg/kg, route oral, time infinity; conditions: plasma
[7] = Oral bioavailability in rat at 3 mg/kg, po; assay type: ADME, organism-based; conditions: in vivo
Rattus norvegicus [8] = assay: Reduction in glucose AUC in overnight fasted Wistar rat at 30 mg/kg, po treated after 30 mins of glucose challenge measured after 3.5 hrs by oral glucose tolerance test; assay type: functional, organism-based; design: dose 30 mg/kg
Summary of the method: (§1)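 Nine-week-old male Wistar rats, fasted overnight, given oral dose (30 mpk) or vehicle (0.5% methylcellulose), then an oral glucose challenge (2 g/kg) 30 min later. Blood glucose read just before the challenge and at 30, 60, 90, 120, 150 and 210 min after; AUC taken from the glucose time course.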

Rattus norvegicus [9] = assay: Reduction in plasma glucose level in overnight fasted Wistar rat at 30 mg/kg, po treated after 30 mins of glucose challenge measured after 1 to 3 hrs by oral glucose tolerance test; assay type: functional, organism-based; design: dose 30 mg/kg; summary of the method: as §1

Compound: Cc1csc(NC(=O)c2nc(Sc3nncn3C)ccc2Sc2ccc(F)cc2)n1
- EC50 (Hexokinase-4): 250 nM

Compound: O=C(Nc1nccs1)c1nc(Sc2nnc[nH]2)ccc1Sc1ccccc1F
- EC50 (Hexokinase-4): 57 nM
- Fh [1]: 71%

Compound: O=C(Nc1nccs1)c1nc(Sc2nnc[nH]2)ccc1Sc1cccc(F)c1
- EC50 (Hexokinase-4): 40 nM
- Fh [1]: 89%

Compound: O=C(Nc1nccs1)c1nc(Sc2nnc[nH]2)ccc1Sc1ccccc1
- EC50 (Hexokinase-4): 38 nM
- Fh [1]: 77%

Compound: O=C(Nc1nccs1)c1nc(Sc2nnc[nH]2)ccc1Sc1ccc(C(F)(F)F)cc1
- EC50 (Hexokinase-4): 160 nM

Compound: COc1ccc(Sc2ccc(Sc3nnc[nH]3)nc2C(=O)Nc2nccs2)cc1
- EC50 (Hexokinase-4): 120 nM
- Fh [1]: 35%

Compound: O=C(Nc1nccs1)c1nc(Sc2nnc[nH]2)ccc1Sc1ccc(F)cc1
- Fh [1]: 100%
- AUC(0-inf) [2]: 4.9 µM·h
- half-life [3]: 4 h
- clearance [4]: 8.8 mL/min/kg
- Vd [5]: 0.5 L/kg
- AUC(0-inf) [6]: 3.3 µM·h
- bioavailability [7]: 23%
- Activity (Rattus norvegicus [8]): Active
- Activity (Rattus norvegicus [9]): Active

Compound: Cc1cccc(Sc2ccc(Sc3nnc[nH]3)nc2C(=O)Nc2nccs2)c1
- EC50 (Hexokinase-4): 100 nM
- Fh [1]: 69%

Compound: COc1cccc(Sc2ccc(Sc3nnc[nH]3)nc2C(=O)Nc2nccs2)c1
- EC50 (Hexokinase-4): 160 nM

Compound: Cc1csc(NC(=O)c2cc(Sc3nncn3C)ccc2Sc2ccc(F)cc2)n1
- EC50 (Hexokinase-4): 970 nM

Compound: Cn1cnnc1Sc1ccc(Sc2ccc(F)cc2)c(C(=O)Nc2nccs2)n1
- EC50 (Hexokinase-4): 120 nM
